From ChEMBL document CHEMBL2151003, “Synthesis and antitumor activity of ring A modified glycyrrhetinic acid derivatives” (Eur J Med Chem, 2011)
The source made the active and inactive calls. The calls are words filed in the database; no cut-off is given here.

How the values were obtained:
[1] = tested on: DLD-1; assay: Cytotoxicity against human DLD1 cells after 96 hrs by SRB assay; assay type: functional, cell-based
Outline: (§1)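 Monolayer cultures in RPMI 1640 with 10% heat-inactivated FBS and penicillin/streptomycin, 37 °C, 5% CO2. Exponentially growing cells were seeded, then treated 24 h later with serial dilutions (0–30 µM; DMSO or DMF ≤0.5% final) for 96 h. Cells were fixed with 10% TCA at 4 °C, stained with 0.4% SRB and solubilized in 10 mM Tris base; A570 was read. IC50 came from semi-log dose–response curves, ≥3 independent experiments.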

[2] = Cytotoxicity against human A253 cells after 96 hrs by SRB assay; assay type: functional, cell-based; outline: as §1
[3] = tested on: A549; assay: Cytotoxicity against human A549 cells after 96 hrs by SRB assay; assay type: functional, cell-based; outline: as §1
[4] = tested on: MCF7; assay: Cytotoxicity against human MCF7 cells after 96 hrs by SRB assay; assay type: functional, cell-based; outline: as §1
[5] = tested on: A-431; assay: Cytotoxicity against human A431 cells after 96 hrs by SRB assay; assay type: functional, cell-based; outline: as §1
[6] = tested on: A549; assay: Induction of apoptosis in human A549 cells assessed as appearance of green fluorescent cells at 60 uM after 24 to 48 hrs by acridine orange/ethidium bromide staining based fluorescence microscopy; assay type: functional, cell-based
Outline: (§2)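 Approx. 500,000 A549 cells per flask were grown 24 h, then exposed to compound-containing medium for 24–48 h. Cells from the supernatant were pelleted, washed and resuspended in PBS, mixed with AO/EB and examined by fluorescence microscopy. Green fluorescence was scored as apoptotic and red nuclei as necrotic; the read-out is qualitative.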

[7] = tested on: A549; assay: Induction of apoptosis in human A549 cells assessed as apoptotic effect at 60 uM after 24 to 48 hrs by trypan blue cell counting analysis; assay type: functional
Outline: (§3)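 A549 cells (approx. 500,000 per flask) were grown 24 h, then given compound-containing medium for about 24–48 h. Collected cells were pelleted, washed in PBS and mixed 1:1 with 0.4% trypan blue in PBS, pH 7.2. An automated counter distinguished cells with intact and with damaged membranes. Results are % apoptosis ± standard error, 6 experiments each.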

[8] = Cytotoxicity against human 518A2 cells after 96 hrs by SRB assay; assay type: functional, cell-based; outline: as §1
[9] = tested on: HCT-116; assay: Cytotoxicity against human HCT116 cells after 96 hrs by SRB assay; assay type: functional, cell-based; outline: as §1
[10] = tested on: HT-29; assay: Cytotoxicity against human HT-29 cells after 96 hrs by SRB assay; assay type: functional, cell-based; outline: as §1
[11] = Cytotoxicity against human Lipo cells after 96 hrs by SRB assay; assay type: functional, cell-based; outline: as §1
[12] = tested on: A549; assay: Induction of apoptosis in human A549 cells assessed as appearance of green fluorescent cells at 8 uM after 24 to 48 hrs by acridine orange/ethidium bromide staining based fluorescence microscopy; assay type: functional, cell-based; outline: as §2
[13] = tested on: A549; assay: Induction of apoptosis in human A549 cells assessed as apoptotic effect at 8 uM after 24 to 48 hrs by trypan blue cell counting analysis; assay type: functional; outline: as §3
[14] = tested on: 8505C; assay: Cytotoxicity against human 8505C cells after 96 hrs by SRB assay; assay type: functional, cell-based; outline: as §1
[15] = tested on: A549; assay: Induction of apoptosis in human A549 cells assessed as apoptotic effect at 90 uM after 24 to 48 hrs by trypan blue cell counting analysis; assay type: functional; outline: as §3
[16] = tested on: SW-1736; assay: Cytotoxicity against human SW1736 cells after 96 hrs by SRB assay; assay type: functional, cell-based; outline: as §1
[17] = tested on: A2780; assay: Cytotoxicity against human A2780 cells after 96 hrs by SRB assay; assay type: functional, cell-based; outline: as §1
[18] = tested on: A549; assay: Induction of apoptosis in human A549 cells assessed as appearance of green fluorescent cells at 20 uM after 24 to 48 hrs by acridine orange/ethidium bromide staining based fluorescence microscopy; assay type: functional, cell-based; outline: as §2
[19] = tested on: A549; assay: Induction of apoptosis in human A549 cells assessed as apoptotic effect after 24 to 48 hrs by trypan blue cell counting analysis; assay type: functional; outline: as §3
[20] = tested on: A549; assay: Induction of apoptosis in human A549 cells assessed as apoptotic effect at 4 uM after 24 to 48 hrs by trypan blue cell counting analysis; assay type: functional; outline: as §3
[21] = tested on: A549; assay: Induction of apoptosis in human A549 cells assessed as appearance of green fluorescent cells at 4 uM after 24 to 48 hrs by acridine orange/ethidium bromide staining based fluorescence microscopy; assay type: functional, cell-based; outline: as §2

**Q.** For `CCOC(=O)[C@@]1(C)CC[C@]2(C)CC[C@]3(C)C(=CC(=O)[C@@H]4[C@@]5(C)C[C@H](F)[C@@H](O)C(C)(C)[C@@H]5CC[C@]43C)[C@@H]2C1`, which IC50 [1] is on record?
**A.** > 30 µmol

**Q.** What about the IC50 [2] of the same molecule?
**A.** > 30 µmol

**Q.** What about the IC50 [3] of the same molecule?
**A.** > 30 µmol

**Q.** And the IC50 [4]?
**A.** > 30 µmol

**Q.** And the IC50 [5]?
**A.** > 30 µmol

**Q.** And the Activity [6]?
**A.** Active

**Q.** And the Activity [7]?
**A.** 80.32%

**Q.** And the IC50 [8]?
**A.** > 30 µmol

**Q.** What about the IC50 [9] of the same molecule?
**A.** > 30 µmol

**Q.** What about the IC50 [10] of the same molecule?
**A.** 24.72 µmol

**Q.** What about the IC50 [11] of the same molecule?
**A.** > 30 µmol

**Q.** Which IC50 [1] does the source give for `CC1(C)[C@@H](OC(=O)CNCCCN)CC[C@]2(C)[C@H]3C(=O)C=C4[C@@H]5C[C@@](C)(C(=O)OCc6ccccc6)CC[C@]5(C)CC[C@@]4(C)[C@]3(C)CC[C@@H]12` here?
**A.** 4.96 µmol

**Q.** What about the IC50 [2] of the same molecule?
**A.** 1.96 µmol

**Q.** What about the IC50 [3] of the same molecule?
**A.** 4.74 µmol

**Q.** And the Activity [12]?
**A.** Active

**Q.** And the Activity [13]?
**A.** 80.57%

**Q.** What about the IC50 [8] of the same molecule?
**A.** 5.14 µmol

**Q.** What about the IC50 [14] of the same molecule?
**A.** 2.07 µmol

**Q.** What about the IC50 [11] of the same molecule?
**A.** 2.99 µmol

**Q.** With `CC1(C)[C@@H](O)CC[C@]2(C)[C@H]3C(=O)C=C4[C@@H]5C[C@@](C)(C(=O)O)CC[C@]5(C)CC[C@@]4(C)[C@]3(C)CC[C@@H]12` [ENOXOLONE] as the molecule, how does the Activity [15] read?
**A.** 73.73%

**Q.** With `COC(=O)[C@@]1(C)CC[C@]2(C)CC[C@]3(C)C(=CC(=O)[C@@H]4[C@@]5(C)CC/C(=N\OC(=O)[C@H](C)NC(=O)OC(C)(C)C)C(C)(C)[C@@H]5CC[C@]43C)[C@@H]2C1` as the molecule, how does the IC50 [1] read?
**A.** 19.1 µmol

**Q.** What about the IC50 [2] of the same molecule?
**A.** 14.12 µmol

**Q.** And the IC50 [3]?
**A.** 15.83 µmol

**Q.** And the IC50 [16]?
**A.** 14.61 µmol

**Q.** And the IC50 [17]?
**A.** 12.03 µmol

**Q.** What about the IC50 [4] of the same molecule?
**A.** 15.17 µmol

**Q.** What about the Activity [18] of the same molecule?
**A.** Active

**Q.** What about the IC50 [8] of the same molecule?
**A.** 16.49 µmol

**Q.** And the IC50 [14]?
**A.** 15.47 µmol

**Q.** And the Activity [19]?
**A.** 68.54%

**Q.** And the IC50 [11]?
**A.** 18.99 µmol

**Q.** With `COC(=O)[C@@]1(C)CC[C@]2(C)CC[C@]3(C)C(=CC(=O)[C@@H]4[C@@]5(C)CC[C@H](NC(=O)[C@H](C)N)C(C)(C)[C@@H]5CC[C@]43C)[C@@H]2C1` as the molecule, how does the IC50 [1] read?
**A.** 6.44 µmol

**Q.** And the IC50 [2]?
**A.** 4.46 µmol

**Q.** And the IC50 [3]?
**A.** 5.38 µmol

**Q.** And the IC50 [16]?
**A.** 5.25 µmol

**Q.** And the IC50 [17]?
**A.** 5.39 µmol

**Q.** And the IC50 [4]?
**A.** 5.08 µmol

**Q.** What about the Activity [12] of the same molecule?
**A.** Active

**Q.** What about the Activity [13] of the same molecule?
**A.** 56.77%

**Q.** What about the IC50 [8] of the same molecule?
**A.** 5.55 µmol

**Q.** And the IC50 [14]?
**A.** 4.46 µmol

**Q.** What about the IC50 [11] of the same molecule?
**A.** 5.82 µmol

**Q.** For `COC(=O)[C@@]1(C)CC[C@]2(C)CC[C@]3(C)C(=CC(=O)[C@@H]4[C@@]5(C)CC[C@H](N)C(C)(C)[C@@H]5CC[C@]43C)[C@@H]2C1`, which IC50 [1] is on record?
**A.** 2.56 µmol

**Q.** And the IC50 [2]?
**A.** 2.36 µmol

**Q.** What about the IC50 [3] of the same molecule?
**A.** 2.51 µmol

**Q.** And the IC50 [16]?
**A.** 2.62 µmol

**Q.** And the IC50 [17]?
**A.** 3.32 µmol

**Q.** And the IC50 [4]?
**A.** 2.47 µmol

**Q.** And the Activity [20]?
**A.** 74.21%

**Q.** What about the Activity [21] of the same molecule?
**A.** Active

**Q.** And the IC50 [8]?
**A.** 2.52 µmol

**Q.** What about the IC50 [14] of the same molecule?
**A.** 2.45 µmol

**Q.** And the IC50 [11]?
**A.** 2.74 µmol
